Reference: ChEMBL document CHEMBL3421540, “Ensemble-based virtual screening for cannabinoid-like potentiators of the human glycine receptor α1 for the treatment of pain” (J Med Chem, 2015)
Active and inactive are the calls of the source. No cut-off for these calls is given here.

Experiments:
Type in all cases: cell-based
[1] = target: T1, Glycine receptor subunit alpha-1 (Homo sapiens) (UniProt P23415); assay: Potentiation of human GlyR-alpha1 expressed in Xenopus laevis oocytes assessed as induction of glycine-activated currents at 1 uM after 1 to 4 days by two-electrode voltage clamp assay relative to control
T1 sequence (whole entry): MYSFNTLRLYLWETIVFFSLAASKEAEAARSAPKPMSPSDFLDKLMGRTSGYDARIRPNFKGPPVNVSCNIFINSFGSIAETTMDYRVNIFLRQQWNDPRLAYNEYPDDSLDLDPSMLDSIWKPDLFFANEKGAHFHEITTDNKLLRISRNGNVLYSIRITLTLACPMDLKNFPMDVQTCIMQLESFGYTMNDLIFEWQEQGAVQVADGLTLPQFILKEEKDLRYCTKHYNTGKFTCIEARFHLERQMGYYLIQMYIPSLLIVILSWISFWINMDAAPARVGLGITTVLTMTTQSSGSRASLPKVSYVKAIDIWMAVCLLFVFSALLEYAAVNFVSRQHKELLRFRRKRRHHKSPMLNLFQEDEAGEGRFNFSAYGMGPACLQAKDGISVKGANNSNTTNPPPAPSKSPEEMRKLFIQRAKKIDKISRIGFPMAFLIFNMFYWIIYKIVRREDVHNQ
Outline: (§1)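 RNA for hGlyR-α1 (25−50 ng) injected into stage 5−6 Xenopus laevis oocytes held at 17 °C in modified Barth's solution; two-electrode voltage clamp 1−4 days post-injection at −60 mV holding potential. Bath: 96 mM NaCl, 2 mM KCl, 1.8 mM CaCl2, 1 mM MgCl2, 5 mM HEPES, pH 7.0. Compound coapplied with glycine at EC5; potentiation of current scored.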

[2] = target: T1, Glycine receptor subunit alpha-1 (Homo sapiens); assay: Potentiation of human GlyR-alpha1 expressed in Xenopus laevis oocytes assessed as induction of glycine-activated currents at 10 uM after 1 to 4 days by two-electrode voltage clamp assay relative to control; outline: as §1
[3] = target: Neuronal acetylcholine receptor subunit alpha-7 (Homo sapiens) (UniProt P36544); assay: Modulation of human alpha7 nAChR expressed in Xenopus laevis oocytes assessed as effect on acetylcholine-induced currents at 10 uM after 1 to 4 days by two-electrode voltage clamp assay relative to control
Outline: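 α7 nAChR RNA (25−50 ng) injected into stage 5−6 Xenopus oocytes, kept at 17 °C in modified Barth's solution. Two-electrode voltage clamp at −60 mV, 1−4 days post-injection. Bath: 96 mM NaCl, 2 mM KCl, 1.8 mM CaCl2, 1 mM MgCl2, 5 mM HEPES, pH 7.0. Compound coapplied with acetylcholine at EC50, used because of fast desensitization.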

[4] = target: T2, Glycine receptor subunit alpha-1 (Homo sapiens, UniProt P23415); assay: Potentiation of human GlyR-alpha1 expressed in Xenopus laevis oocytes assessed as induction of glycine-activated currents after 1 to 4 days by two-electrode voltage clamp assay
T2 sequence (P23415 whole entry): T1 sequence (whole entry)
Outline: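 hGlyR-α1 RNA (25−50 ng) injected into stage 5−6 Xenopus oocytes, held at 17 °C in modified Barth's solution. Recorded 1−4 days later by two-electrode voltage clamp at −60 mV in 96 mM NaCl, 2 mM KCl, 1.8 mM CaCl2, 1 mM MgCl2, 5 mM HEPES, pH 7.0. Compounds coapplied with glycine at EC5, up to 10 μM. EC50 values also derived.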

Sequence of Neuronal acetylcholine receptor subunit alpha-7 (Homo sapiens) (P36544 whole entry): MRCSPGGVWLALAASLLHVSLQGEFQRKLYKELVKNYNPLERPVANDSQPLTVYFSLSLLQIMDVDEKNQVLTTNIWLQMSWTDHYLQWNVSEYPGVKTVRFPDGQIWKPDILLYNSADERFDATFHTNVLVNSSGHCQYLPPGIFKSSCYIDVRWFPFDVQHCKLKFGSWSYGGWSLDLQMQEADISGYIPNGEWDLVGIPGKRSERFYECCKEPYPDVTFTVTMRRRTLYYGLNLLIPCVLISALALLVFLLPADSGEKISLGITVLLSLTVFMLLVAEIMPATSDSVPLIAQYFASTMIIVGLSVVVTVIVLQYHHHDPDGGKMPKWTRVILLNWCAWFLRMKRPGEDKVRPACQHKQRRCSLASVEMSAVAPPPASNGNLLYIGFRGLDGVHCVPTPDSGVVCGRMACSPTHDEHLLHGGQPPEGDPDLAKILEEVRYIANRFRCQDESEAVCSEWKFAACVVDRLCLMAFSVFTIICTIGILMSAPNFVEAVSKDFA

Row | Structure (SMILES) | Activity [1] | %max [2] | Activity [3] | EC50 [4]
1 | Cc1nc2c([nH]1)-c1ccccc1N(C(=O)c1ccc(NC(=O)c3ccccc3-c3ccccc3)cc1)CC2 | 106% | 107% |  | 
2 | C[C@@H](NCCCc1cccc(C(F)(F)F)c1)c1cccc2ccccc12 | 182% | 210% | inactive | 320 nM
3 | CCCCCc1cc(O)c2c(c1)OC(C)(C)[C@@H]1CCC(C)=C[C@@H]21 [DRONABINOL] | 162% | 260% |  | 1300 nM
4 | CNC(=O)c1cc(Oc2ccc(NC(=O)Nc3ccc(Cl)c(C(F)(F)F)c3)c(F)c2)ccn1 [REGORAFENIB] | 116% | 200% |  | 1800 nM
5 | CCCc1nc2c(C)cc(-c3nc4ccccc4n3C)cc2n1Cc1ccc(-c2ccccc2C(=O)O)cc1 | 120% | 210% |  | 3200 nM
6 | CC1=C(CC(=O)O)c2cc(F)ccc2/C1=C\c1ccc([S+](C)[O-])cc1 (centres undefined) |  |  | inactive | 380 nM
7 | O=C1NCN(c2ccccc2)C12CCN(CCCC(c1ccc(F)cc1)c1ccc(F)cc1)CC2 |  |  |  | 1200 nM
8 | COc1ccc(-c2ccc3cc(C(=O)O)ccc3c2)cc1C12CC3CC(CC(C3)C1)C2 | 172% | 260% | inactive | 1300 nM
9 | OC(c1cc(C(F)(F)F)nc2c(C(F)(F)F)cccc12)C1CCCCN1 (centres undefined) [MEFLOQUINE] | 126% | 220% |  | 2500 nM
10 | COc1cc(OC)c(NC(=O)Nc2cc(C)on2)cc1Cl | 102% | 103% |  | 
11 | O=c1[nH]c2ccccc2n1C1CCN(CCCC(c2ccc(F)cc2)c2ccc(F)cc2)CC1 [PIMOZIDE] | 219% | 510% | inactive | 1700 nM
12 | COc1ccc(CCN2CCC(Nc3nc4ccccc4n3Cc3ccc(F)cc3)CC2)cc1 [ASTEMIZOLE] | 122% | 280% |  | 4200 nM
13 | C=C1CC[C@H](O)C/C1=C/C=C1\CCC[C@]2(C)[C@@H]([C@H](C)CCCC(C)C)CC[C@@H]12 [CHOLECALCIFEROL] | 216% | 220% | inactive | 400 nM
14 | C[C@]12C=CC(=O)N[C@@H]1CC[C@@H]1[C@@H]2CC[C@]2(C)[C@@H](C(=O)Nc3cc(C(F)(F)F)ccc3C(F)(F)F)CC[C@@H]12 [DUTASTERIDE] |  |  | inactive | 330 nM
15 | Cc1nc2n(c(=O)c1CCN1CCC(c3noc4cc(F)ccc34)CC1)CCCC2 [RISPERIDONE] | 180% | 190% | inactive | 320 nM
